Here are results for 35 molecules from article PMC3074353 (Biochemistry, 2011).

In experiment [1] the test system is catalytic domain of SHP-2 [SHP-2(ΔSH2)]. The experiment can be described thus: PTP activity assay with synthetic pY peptides as substrates, SHP-2. The class given is biochemical. Conditions: for Km / kcat/KM: same buffer pH 7.4, three or more independent experiments; for Km: mean ± SD.
Experiment [2] concerns catalytic domain of SHP-1 [SHP-1(ΔSH2)]. In words: PTP activity assay with synthetic pY peptides as substrates, SHP-1. Format: biochemical. As to conditions: for Km / kcat/KM: same buffer pH 7.4, three or more independent experiments; for Km: mean ± SD.
Chain of catalytic domain of SHP-1 [SHP-1(ΔSH2)] (P29350 244-515 limits assumed, stated change not applied): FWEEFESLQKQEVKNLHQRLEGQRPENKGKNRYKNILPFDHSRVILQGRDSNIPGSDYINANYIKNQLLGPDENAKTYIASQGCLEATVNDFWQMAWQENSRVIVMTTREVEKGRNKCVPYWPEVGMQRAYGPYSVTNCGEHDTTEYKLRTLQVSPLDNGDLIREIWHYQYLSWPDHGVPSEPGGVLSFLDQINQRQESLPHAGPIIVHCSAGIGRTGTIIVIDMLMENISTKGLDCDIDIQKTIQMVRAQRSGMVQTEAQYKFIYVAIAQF
Experiment [3] deals with T1, RPTPα (amino acids 224–802) (Homo sapiens, UniProt P18433). The experiment can be described thus: PTP activity assay with synthetic pY peptides as substrates, RPTPα. Format: biochemical. As to conditions: for kcat/KM: same buffer pH 7.4, three or more independent experiments; for Km: same buffer pH 7.4, mean ± SD, three or more independent experiments.
Experiment [4] has as its target T2, PTP1B (amino acids 1–321) (Homo sapiens, UniProt P18031).
T2 sequence (P18031 1-321): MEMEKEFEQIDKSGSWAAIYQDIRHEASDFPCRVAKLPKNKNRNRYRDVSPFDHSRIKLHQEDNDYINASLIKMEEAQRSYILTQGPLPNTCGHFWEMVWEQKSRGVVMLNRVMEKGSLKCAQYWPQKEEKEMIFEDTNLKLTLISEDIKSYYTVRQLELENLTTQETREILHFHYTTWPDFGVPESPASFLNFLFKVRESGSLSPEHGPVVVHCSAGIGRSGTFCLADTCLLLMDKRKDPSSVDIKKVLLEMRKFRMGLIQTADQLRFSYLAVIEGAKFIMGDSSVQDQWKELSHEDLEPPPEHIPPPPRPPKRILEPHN
In words: PTP activity assay with synthetic pY peptides as substrates, PTP1B. The class given is biochemical. The method, boiled down:
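PTP1B catalytic fragment (residues 1–321) expressed in E. coli, quantified by Bradford against BSA. For alanine-scan peptides, kinetic constants came from fitting progress curves to the integrated Michaelis–Menten equation.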

For experiment [5], the target named is T1, RPTPα (amino acids 224–802). As to conditions: literature value, ref [20]; cited from earlier work.
Experiment [6] concerns the target T2, PTP1B (amino acids 1–321). As to conditions: ref [36], cited from earlier work.

Read-outs that look alike come from different tables or passages of the source.

For ADEDFpYAA, in experiment [1] (SHP-2), the Km (usually the substrate concentration at which the rate is half of its maximum) is 34 ± 2 µM and the kcat/KM (as a rule, the second-order rate constant that governs catalysis at low substrate concentration) is 820000 M⁻¹ s⁻¹.
With DAEDFpYAA, in experiment [1] (SHP-2), the Km was 28 ± 3 µM and the catalytic efficiency (kcat/KM) was 1.1e+06 M⁻¹ s⁻¹.
Take Ac-AVWEFpYpYAA-NH2: in experiment [2] (SHP-1), the Km stood at 7.5 ± 2 µM and the kcat/KM turned out to be 3.3e+06 M⁻¹ s⁻¹.
Turning to Ac-AAAAApYEEVH-NH2, the kcat/KM in experiment [3] came out at 39000 M⁻¹ s⁻¹.
As to AYTEpYTpYAA, in experiment [2] (SHP-1), the Km amounted to 9.1 ± 1 µM and the kcat/KM was found to be 1.9e+06 M⁻¹ s⁻¹.
With Ac-ApYpYWTApYAA-NH2, the kcat/KM value in experiment [4] worked out at 1.51e+07 M⁻¹ s⁻¹.
In the case of LIEDNEpYTARQGA, in experiment [5], the Km is 770 ± 20 µM; the kcat (usually the number of substrate molecules converted per active site and unit of time at saturation) is 8.3 ± 0.2 s⁻¹; the kcat/KM was 11000 M⁻¹ s⁻¹.
Regarding Ac-ARKRIpYAA-NH2, the kcat/KM value in experiment [4] is given as > 10^5 M^−1 s^−1. In addition, in experiment [3], the Michaelis constant (Km) is 490 ± 30 µM and the kcat/KM was 80000 M⁻¹ s⁻¹.
Consider Ac-DWEDFpYAA-NH2, for which, in experiment [1] (SHP-2), the Km amounted to 17 ± 2 µM and the kcat/KM worked out at 1.7e+06 M⁻¹ s⁻¹.
Ac-RTLAApYEEVH-NH2: the kcat/KM value in experiment [4] worked out at 840000 M⁻¹ s⁻¹.
Turning to WDEDFpYRWKF, in experiment [2] (SHP-1), the Km is 150 ± 15 µM and the kcat/KM came to 280000 M⁻¹ s⁻¹. In addition, in experiment [1] (SHP-2), the Km is 210 ± 35 µM and the kcat/KM was 340000 M⁻¹ s⁻¹.
On to `O=P(O)(O)Oc1ccccc1` [Phenyl phosphate, reference compound], for which the kcat/KM in experiment [3] came to 20 M⁻¹ s⁻¹.
Take DFEDFpYAA: in experiment [1] (SHP-2), the Michaelis constant (Km) worked out at 23 ± 2 µM and the kcat/KM worked out at 1.6e+06 M⁻¹ s⁻¹.
On to Ac-SASASpYSASA-NH2, for which the Km was 1990 ± 420 µM in experiment [2] (SHP-1), 2300 ± 400 µM in experiment [1] (SHP-2) and 530 ± 150 µM in experiment [3]. The kcat/KM in experiment [2] (SHP-1) was found to be 13000 M⁻¹ s⁻¹; in experiment [1] (SHP-2), 18000 M⁻¹ s⁻¹; in experiment [3], 43000 M⁻¹ s⁻¹.
As for FDEDFpYAA, in experiment [1] (SHP-2), the Km was 31 ± 6 µM and the kcat/KM was 1e+06 M⁻¹ s⁻¹.
Turning to Ac-WDEDFpYAA-NH2, in experiment [1] (SHP-2), the Km worked out at 43 ± 2 µM and the kcat/KM was determined as 1.1e+06 M⁻¹ s⁻¹.
With TATEPQpYQPGENL, in experiment [5], the Km is 1070 ± 30 µM, the kcat was 9.7 ± 0.2 s⁻¹ and the kcat/KM was 9100 M⁻¹ s⁻¹.
For the molecule Ac-RTLAApYRFQK-NH2, the kcat/KM value in experiment [4] is 220000 M⁻¹ s⁻¹.
As to Ac-RTLAApYAAAA-NH2, the kcat/KM value in experiment [4] is 510000 M⁻¹ s⁻¹.
Consider Ac-AAAApYAAAA-NH2, for which, in experiment [6] (literature value), the kcat/KM was 1.3 ^b μM^−1 s^−1. Besides, the kcat/KM value in experiment [6] was 1.3e+06 M⁻¹ s⁻¹.
For Ac-WDEDFpYSASA-NH2, the entries for the “increase of kcat/KM relative to Ac-SASASpYSASA-NH2” value in experiment [2] (SHP-1) and in experiment [1] (SHP-2) were 54 fold and 61 fold, respectively. Besides, the Km was 53 ± 10 µM in experiment [2] (SHP-1) and 46 ± 10 µM in experiment [1] (SHP-2). Moreover, the figures for the kcat/KM in experiment [2] (SHP-1), in experiment [1] (SHP-2) and in experiment [3] were 700000 M⁻¹ s⁻¹, 1.1e+06 M⁻¹ s⁻¹ and 69000 M⁻¹ s⁻¹, respectively. The “higher activity of SHP-2 than of SHP-1 (kcat/KM ratio)” value in experiment [1] (SHP-2 versus SHP-1) amounted to 1.6 fold.
Regarding Ac-WDEDFpYDWEF-NH2, in experiment [2] (SHP-1), the kcat/KM value amounted to 2.3e+07 M⁻¹ s⁻¹, the Km worked out at 3.2 ± 0.3 µM and the kcat/KM was 2.3e+07 M⁻¹ s⁻¹. The “increase of activity relative to peptide 6 (Ac-WDEDFpYSASA-NH2)” value in experiment [1] (SHP-2, C-terminal SASA replaced by acidic motif DWEF) worked out at 6.2 fold. In experiment [1] (SHP-2), the Km came out at 6.3 ± 0.4 µM and the kcat/KM was found to be 6.8e+06 M⁻¹ s⁻¹.
As for Ac-ASSDDpYAA-NH2, in experiment [3], the kcat/KM amounted to 13000 M⁻¹ s⁻¹.
With Ac-AAAAApYRHRR-NH2, the kcat/KM value in experiment [4] was > 10^5 M^−1 s^−1. For the same molecule, in experiment [3], the Km was determined as 2600 ± 200 µM and the specificity constant (kcat/KM) was found to be 12000 M⁻¹ s⁻¹.
Turning to TSTEPQpYQPGENL, in experiment [5], the Km was 1160 ± 140 µM, the kcat was 8.9 ± 0.5 s⁻¹ and the kcat/KM is 7700 M⁻¹ s⁻¹.
Turning to Ac-EIFDFpYAA-NH2, the Michaelis-Menten constant (Km) in experiment [2] (SHP-1) turned out to be 27 ± 4 µM; in experiment [1] (SHP-2) it was 54 ± 6 µM. Moreover, the kcat/KM came to 1.2e+06 M⁻¹ s⁻¹ in experiment [2] (SHP-1) and 480000 M⁻¹ s⁻¹ in experiment [1] (SHP-2).
For Ac-FDIDIpYAA-NH2 the same measures were 13 ± 1 µM, 39 ± 5 µM, 2.5e+06 M⁻¹ s⁻¹ and 770000 M⁻¹ s⁻¹.
On to Ac-SASASpYDWEF-NH2, for which, in experiment [2] (SHP-1), the “increase of kcat/KM relative to Ac-SASASpYSASA-NH2” value is recorded as 19 fold, the Km came out at 48 ± 9 µM and the kcat/KM amounted to 250000 M⁻¹ s⁻¹. In experiment [1] (SHP-2), the “increase of kcat/KM relative to Ac-SASASpYSASA-NH2” value was 10 fold, the Km came out at 180 ± 7 µM and the kcat/KM is 190000 M⁻¹ s⁻¹.
Turning to EADTApYAA, in experiment [3], the Km is 1400 ± 100 µM and the kcat/KM came to 19000 M⁻¹ s⁻¹.
With Ac-WAGDDpYAA-NH2, the Michaelis-Menten constant (Km) was found to be 45 ± 5 µM in experiment [2] (SHP-1) and 68 ± 15 µM in experiment [1] (SHP-2). Moreover, the kcat/KM in experiment [2] (SHP-1) was 1.3e+06 M⁻¹ s⁻¹; in experiment [1] (SHP-2), 530000 M⁻¹ s⁻¹. Moreover, the “higher reactivity to SHP-1 than to SHP-2 (kcat/KM ratio)” value in experiment [2] (SHP-1 versus SHP-2) stood at 2.5 fold.
Consider Ac-RRISTpYAA-NH2, for which the kcat/KM value in experiment [4] was > 10^5 M^−1 s^−1. In experiment [3], the Michaelis-Menten constant (Km) stood at 1200 ± 100 µM and the kcat/KM is 41000 M⁻¹ s⁻¹.
Turning to `O=[N+]([O-])c1ccc(OP(=O)(O)O)cc1` [pNPP, reference compound], in experiment [3], the Km came to 2700 ± 300 µM and the kcat/KM was 190 M⁻¹ s⁻¹.
On to WRKRFpYDWEF, for which, in experiment [2] (SHP-1), the Michaelis constant (Km) is 780 ± 640 µM and the kcat/KM was 2200 M⁻¹ s⁻¹. In experiment [1] (SHP-2), the Km amounted to 560 ± 140 µM and the kcat/KM amounted to 2300 M⁻¹ s⁻¹.
For Ac-FYDIDpYAA-NH2 the same measures were 28 ± 2 µM, 2.4e+06 M⁻¹ s⁻¹, 66 ± 13 µM and 750000 M⁻¹ s⁻¹.
For Ac-AKFEDTpYAA-NH2, in experiment [2] (SHP-1), the Km worked out at 58 ± 13 µM and the specificity constant (kcat/KM) was 340000 M⁻¹ s⁻¹.
